Reference: ChEMBL document CHEMBL1148046, “Marine alkaloids, 15. Two alkaloids, flustramine E and debromoflustramine B, from the marine bryozoan Flustra foliacea” (1994)
Activity calls are given as the source filed them. No cut-off for these calls is given here.

Experiments:
Pseudomonas aeruginosa = experiment: Antimicrobial activity against Pseudomonas aeruginosa at 1000 ppm; type: functional, organism-based
How it was run: (§1)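 Compound applied at 1000 ppm in DMSO to each bacterial, fungal or oomycete test organism; activity read as the diameter of the growth-inhibition zone in mm.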

Globisporangium ultimum = experiment: Antimicrobial activity against Pythium ultimum at 1000 ppm; type: functional, organism-based; how it was run: as §1
Aspergillus niger = experiment: Antimicrobial activity against Aspergillus niger at 1000 ppm; type: functional, organism-based; how it was run: as §1
Bacillus subtilis [1] = experiment: Antimicrobial activity against Bacillus subtilis at 1000 ppm; type: functional; conditions: read-out: IZ; how it was run: as §1
Fusarium oxysporum [2] = experiment: Antimicrobial activity against Fusarium oxysporum at 1000 ppm; type: functional; conditions: read-out: IZ; how it was run: as §1
Saccharomyces cerevisiae [3] = experiment: Antimicrobial activity against Saccharomyces cerevisiae at 1000 ppm; type: functional; conditions: read-out: IZ; how it was run: as §1
Bacillus subtilis [4] = experiment: Antimicrobial activity against Bacillus subtilis at 100 ppm; type: functional, organism-based
Fusarium oxysporum [5] = experiment: Antimicrobial activity against Fusarium oxysporum at 100 ppm; type: functional, organism-based
Saccharomyces cerevisiae [6] = experiment: Antimicrobial activity against Saccharomyces cerevisiae at 100 ppm; type: functional, organism-based
Rhizoctonia solani [7] = experiment: Antimicrobial activity against Rhizoctonia solani at 1000 ppm; type: functional; conditions: read-out: IZ; how it was run: as §1
Rhizoctonia solani [8] = experiment: Antimicrobial activity against Rhizoctonia solani at 100 ppm; type: functional; conditions: read-out: IZ
Rhizoctonia solani [9] = experiment: Antimicrobial activity against Rhizoctonia solani at 10 ppm; type: functional; conditions: read-out: IZ
Botrytis cinerea [10] = experiment: Antimicrobial activity against Botrytis cinerea at 1000 ppm; type: functional; conditions: read-out: IZ; how it was run: as §1
Botrytis cinerea [11] = experiment: Antimicrobial activity against Botrytis cinerea at 100 ppm; type: functional; conditions: read-out: IZ
Botrytis cinerea [12] = experiment: Antimicrobial activity against Botrytis cinerea at 10 ppm; type: functional; conditions: read-out: IZ

In the case of `CC(C)=CC[C@@]12CCN(C)[C@@H]1Nc1cc(Br)ccc12` (relative stereo) [FLUSTRAMINE E], the Activity (Pseudomonas aeruginosa) is reported as “inactive”, the Activity (Globisporangium ultimum) is reported as “inactive” and the Activity (Aspergillus niger) is reported as “inactive”. The zone of inhibition at 1000 ppm (Bacillus subtilis [1]) was 12 mm, the zone of inhibition at 1000 ppm (Fusarium oxysporum [2]) was 10 mm and the zone of inhibition at 1000 ppm (Saccharomyces cerevisiae [3]) was 14 mm. The Activity (Bacillus subtilis [4]) was “inactive”, the Activity (Fusarium oxysporum [5]) was “inactive” and the Activity (Saccharomyces cerevisiae [6]) was “inactive”. The zone of inhibition at 1000 ppm (Rhizoctonia solani [7]) was 10 mm, the zone of inhibition at 100 ppm (Rhizoctonia solani [8]) was 9 mm and the zone of inhibition at 10 ppm (Rhizoctonia solani [9]) was 9 mm. For the same compound, the zone of inhibition at 1000 ppm (Botrytis cinerea [10]) was 27 mm, the zone of inhibition at 100 ppm (Botrytis cinerea [11]) was 25 mm and the zone of inhibition at 10 ppm (Botrytis cinerea [12]) was 21 mm.
